Test results reported in ChEMBL document CHEMBL2062435, “Synthesis and in vitro antibacterial activity of gemifloxacin derivatives containing a substituted benzyloxime moiety” (2012).

What was measured:
Assay type in all cases: functional
Pseudomonas aeruginosa [1] = test: Antimicrobial activity against extended spectrum beta-lactamases-producing Pseudomonas aeruginosa 10-15 after 18-24 hrs by two-fold serial dilution method
How it was run: (§1)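 Agar-medium twofold serial dilution against Gram-positive and Gram-negative strains; MIC taken as the lowest compound concentration giving complete inhibition of bacterial growth after incubation at 35 °C for 18-24 h.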

Pseudomonas aeruginosa [2] = test: Antimicrobial activity against extended spectrum beta-lactamases-producing Pseudomonas aeruginosa 10-5 after 18-24 hrs by two-fold serial dilution method; how it was run: as §1
Klebsiella pneumoniae [3] = test: Antimicrobial activity against extended spectrum beta-lactamases-producing Klebsiella pneumoniae 10-1 after 18-24 hrs by two-fold serial dilution method; how it was run: as §1
Enterococcus faecium [4] = test: Antimicrobial activity against Enterococcus faecium 10-9 after 18-24 hrs by two-fold serial dilution method; how it was run: as §1
[5] = test system: Staphylococcus epidermidis; test: Antimicrobial activity against extended spectrum beta-lactamases-producing methicillin-resistant Staphylococcus epidermidis 10-10 after 18-24 hrs by two-fold serial dilution method
How it was run: (§2)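 Agar twofold serial dilution MIC against clinical isolates. MIC was taken as the lowest concentration giving complete inhibition of bacterial growth after incubation at 35 °C for 18-24 h.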

Streptococcus pneumoniae [6] = test: Antimicrobial activity against extended spectrum beta-lactamases-producing Streptococcus pneumoniae 10-1 after 18-24 hrs by two-fold serial dilution method; how it was run: as §1
Escherichia coli [7] = test: Antimicrobial activity against extended spectrum beta-lactamases-producing Escherichia coli 10-3 after 18-24 hrs by two-fold serial dilution method; how it was run: as §1
[8] = test system: Staphylococcus epidermidis; test: Antimicrobial activity against extended spectrum beta-lactamases-producing methicillin-sensitive Staphylococcus epidermidis 10-11 after 18-24 hrs by two-fold serial dilution method; how it was run: as §1
Escherichia coli [9] = test: Antimicrobial activity against extended spectrum beta-lactamases-producing Escherichia coli 10-2 after 18-24 hrs by two-fold serial dilution method; how it was run: as §1
Escherichia coli [10] = test: Antimicrobial activity against Escherichia coli ATCC 25922 after 18-24 hrs by two-fold serial dilution method; how it was run: as §1
Enterococcus faecium [11] = test: Antimicrobial activity against Enterococcus faecium 10-5 after 18-24 hrs by two-fold serial dilution method; how it was run: as §1
Staphylococcus aureus [12] = test: Antimicrobial activity against extended spectrum beta-lactamases-producing methicillin-resistant Staphylococcus aureus 10-15 after 18-24 hrs by two-fold serial dilution method; how it was run: as §2
Pseudomonas aeruginosa [13] = test: Antimicrobial activity against extended spectrum beta-lactamases-producing Pseudomonas aeruginosa 10-18 after 18-24 hrs by two-fold serial dilution method; how it was run: as §1
[14] = test system: Staphylococcus epidermidis; test: Antimicrobial activity against extended spectrum beta-lactamases-producing methicillin-sensitive Staphylococcus epidermidis 10-15 after 18-24 hrs by two-fold serial dilution method; how it was run: as §1
Staphylococcus aureus [15] = test: Antimicrobial activity against extended spectrum beta-lactamases-producing methicillin-resistant Staphylococcus aureus 10-11 after 18-24 hrs by two-fold serial dilution method; how it was run: as §2
Staphylococcus aureus [16] = test: Antimicrobial activity against extended spectrum beta-lactamases-producing methicillin-sensitive Staphylococcus aureus 10-13 after 18-24 hrs by two-fold serial dilution method; how it was run: as §1
Klebsiella pneumoniae [17] = test: Antimicrobial activity against Klebsiella pneumoniae 10-3 after 18-24 hrs by two-fold serial dilution method; how it was run: as §1
Klebsiella pneumoniae [18] = test: Antimicrobial activity against Klebsiella pneumoniae 10-2 after 18-24 hrs by two-fold serial dilution method; how it was run: as §1
Enterococcus faecalis [19] = test: Antimicrobial activity against Enterococcus faecalis 10-6 after 18-24 hrs by two-fold serial dilution method; how it was run: as §1
Staphylococcus aureus [20] = test: Antimicrobial activity against extended spectrum beta-lactamases-producing methicillin-sensitive Staphylococcus aureus 10-14 after 18-24 hrs by two-fold serial dilution method; how it was run: as §1
Klebsiella pneumoniae [21] = test: Antimicrobial activity against extended spectrum beta-lactamases-producing Klebsiella pneumoniae 10-3 after 18-24 hrs by two-fold serial dilution method; how it was run: as §1
Enterococcus faecalis [22] = test: Antimicrobial activity against Enterococcus faecalis 10-5 after 18-24 hrs by two-fold serial dilution method; how it was run: as §1
Enterococcus faecalis [23] = test: Antimicrobial activity against Enterococcus faecalis 10-7 after 18-24 hrs by two-fold serial dilution method; how it was run: as §1
Pseudomonas aeruginosa [24] = test: Antimicrobial activity against extended spectrum beta-lactamases-producing Pseudomonas aeruginosa 10-9 after 18-24 hrs by two-fold serial dilution method; how it was run: as §1
Escherichia coli [25] = test: Antimicrobial activity against Escherichia coli 10-1 after 18-24 hrs by two-fold serial dilution method; how it was run: as §1
Escherichia coli [26] = test: Antimicrobial activity against Escherichia coli 10-3 after 18-24 hrs by two-fold serial dilution method; how it was run: as §1
[27] = test system: Staphylococcus epidermidis; test: Antimicrobial activity against extended spectrum beta-lactamases-producing methicillin-sensitive Staphylococcus epidermidis 10-13 after 18-24 hrs by two-fold serial dilution method; how it was run: as §1
Klebsiella pneumoniae [28] = test: Antimicrobial activity against Klebsiella pneumoniae 10-4 after 18-24 hrs by two-fold serial dilution method; how it was run: as §1
Pseudomonas aeruginosa [29] = test: Antimicrobial activity against extended spectrum beta-lactamases-producing Pseudomonas aeruginosa 10-20 after 18-24 hrs by two-fold serial dilution method; how it was run: as §1
Klebsiella pneumoniae [30] = test: Antimicrobial activity against extended spectrum beta-lactamases-producing Klebsiella pneumoniae 10-2 after 18-24 hrs by two-fold serial dilution method; how it was run: as §1
Escherichia coli [31] = test: Antimicrobial activity against Escherichia coli 10-2 after 18-24 hrs by two-fold serial dilution method; how it was run: as §1
[32] = test system: Staphylococcus epidermidis; test: Antimicrobial activity against extended spectrum beta-lactamases-producing methicillin-resistant Staphylococcus epidermidis 10-13 after 18-24 hrs by two-fold serial dilution method; how it was run: as §2
Escherichia coli [33] = test: Antimicrobial activity against extended spectrum beta-lactamases-producing Escherichia coli 10-4 after 18-24 hrs by two-fold serial dilution method; how it was run: as §1
Streptococcus pneumoniae [34] = test: Antimicrobial activity against extended spectrum beta-lactamases-producing Streptococcus pneumoniae 10-4 after 18-24 hrs by two-fold serial dilution method; how it was run: as §1
Staphylococcus aureus [35] = test: Antimicrobial activity against Staphylococcus aureus ATCC […] after 18-24 hrs by two-fold serial dilution method; how it was run: as §1
Pseudomonas aeruginosa [36] = test: Antimicrobial activity against Pseudomonas aeruginosa 10-12 after 18-24 hrs by two-fold serial dilution method; how it was run: as §1

SMILES | MIC (Pseudomonas aeruginosa [1]) | MIC (Pseudomonas aeruginosa [2]) | MIC (Klebsiella pneumoniae [3]) | MIC (Enterococcus faecium [4]) | MIC [5] | MIC (Streptococcus pneumoniae [6]) | MIC (Escherichia coli [7]) | MIC [8] | MIC (Escherichia coli [9]) | MIC (Escherichia coli [10]) | MIC (Enterococcus faecium [11]) | MIC (Staphylococcus aureus [12]) | MIC (Pseudomonas aeruginosa [13]) | MIC [14] | MIC (Staphylococcus aureus [15]) | MIC (Staphylococcus aureus [16]) | MIC (Klebsiella pneumoniae [17]) | MIC (Klebsiella pneumoniae [18]) | MIC (Enterococcus faecalis [19]) | MIC (Staphylococcus aureus [20]) | also measured
COc1cc(CO/N=C2\CN(c3nc4c(cc3F)c(=O)c(C(=O)O)cn4C3CC3)CC2CN)c([N+](=O)[O-])cc1OC.CS(=O)(=O)O (racemic) | 32 µg/mL | 16 µg/mL | > 128 µg/mL | 16 µg/mL | 1 µg/mL | 1 µg/mL | > 128 µg/mL | 2 µg/mL | > 128 µg/mL | 0.25 µg/mL | 8 µg/mL | 1 µg/mL | 16 µg/mL | 8 µg/mL | 2 µg/mL | 0.125 µg/mL | 4 µg/mL | > 128 µg/mL | 16 µg/mL | 0.125 µg/mL | MIC (Klebsiella pneumoniae [21]): > 128 µg/mL; MIC (Enterococcus faecalis [22]): 0.125 µg/mL; MIC (Enterococcus faecalis [23]): 2 µg/mL; MIC (Pseudomonas aeruginosa [24]): 16 µg/mL; MIC (Escherichia coli [25]): > 128 µg/mL; MIC (Escherichia coli [26]): 32 µg/mL; MIC [27]: 0.25 µg/mL; MIC (Klebsiella pneumoniae [28]): > 128 µg/mL; MIC (Pseudomonas aeruginosa [29]): 32 µg/mL; MIC (Klebsiella pneumoniae [30]): > 128 µg/mL; MIC (Escherichia coli [31]): 8 µg/mL; MIC [32]: 1 µg/mL; MIC (Escherichia coli [33]): 4 µg/mL; MIC (Streptococcus pneumoniae [34]): 0.125 µg/mL; MIC (Staphylococcus aureus [35]): 0.015 µg/mL; MIC (Pseudomonas aeruginosa [36]): 16 µg/mL
COc1cc(CO/N=C2\CN(c3nc4c(cc3F)c(=O)c(C(=O)O)cn4C3CC3)CC2CN)ccc1OCc1ccccc1.CS(=O)(=O)O (racemic) | 32 µg/mL | 16 µg/mL | > 128 µg/mL | 16 µg/mL | 4 µg/mL | 4 µg/mL | > 128 µg/mL | 8 µg/mL | > 128 µg/mL | 2 µg/mL | 16 µg/mL | 0.5 µg/mL | 16 µg/mL | 8 µg/mL | 4 µg/mL | 4 µg/mL | 32 µg/mL | > 128 µg/mL | 8 µg/mL | < 0.008 µg/mL | MIC (Klebsiella pneumoniae [21]): > 128 µg/mL; MIC (Enterococcus faecalis [22]): 4 µg/mL; MIC (Enterococcus faecalis [23]): 4 µg/mL; MIC (Pseudomonas aeruginosa [24]): 16 µg/mL; MIC (Escherichia coli [25]): > 128 µg/mL; MIC (Escherichia coli [26]): > 128 µg/mL; MIC [27]: 2 µg/mL; MIC (Klebsiella pneumoniae [28]): > 128 µg/mL; MIC (Pseudomonas aeruginosa [29]): 0.06 µg/mL; MIC (Klebsiella pneumoniae [30]): > 128 µg/mL; MIC (Escherichia coli [31]): 16 µg/mL; MIC [32]: 1 µg/mL; MIC (Escherichia coli [33]): 32 µg/mL; MIC (Streptococcus pneumoniae [34]): 16 µg/mL; MIC (Staphylococcus aureus [35]): < 0.008 µg/mL; MIC (Pseudomonas aeruginosa [36]): < 0.008 µg/mL
CS(=O)(=O)O.Cc1ccc(CO/N=C2\CN(c3nc4c(cc3F)c(=O)c(C(=O)O)cn4C3CC3)CC2CN)cc1C (racemic) | 8 µg/mL | 4 µg/mL | > 128 µg/mL | 8 µg/mL | 1 µg/mL | 0.125 µg/mL | > 128 µg/mL | 0.25 µg/mL | > 128 µg/mL | 0.015 µg/mL | 8 µg/mL | 0.25 µg/mL | 16 µg/mL | 1 µg/mL | 2 µg/mL | 0.06 µg/mL | 8 µg/mL | > 128 µg/mL | 4 µg/mL | < 0.008 µg/mL | MIC (Klebsiella pneumoniae [21]): > 128 µg/mL; MIC (Enterococcus faecalis [22]): 0.5 µg/mL; MIC (Enterococcus faecalis [23]): 4 µg/mL; MIC (Pseudomonas aeruginosa [24]): 4 µg/mL; MIC (Escherichia coli [25]): 64 µg/mL; MIC (Escherichia coli [26]): 8 µg/mL; MIC [27]: 8 µg/mL; MIC (Klebsiella pneumoniae [28]): > 128 µg/mL; MIC (Pseudomonas aeruginosa [29]): 8 µg/mL; MIC (Klebsiella pneumoniae [30]): > 128 µg/mL; MIC (Escherichia coli [31]): 8 µg/mL; MIC [32]: 1 µg/mL; MIC (Escherichia coli [33]): 8 µg/mL; MIC (Streptococcus pneumoniae [34]): 0.5 µg/mL; MIC (Staphylococcus aureus [35]): 0.008 µg/mL; MIC (Pseudomonas aeruginosa [36]): 4 µg/mL
CS(=O)(=O)O.NCC1CN(c2nc3c(cc2F)c(=O)c(C(=O)O)cn3C2CC2)C/C1=N\OCc1ccc2c(c1)OCCO2 (racemic) | 2 µg/mL | 2 µg/mL | > 128 µg/mL | 8 µg/mL | 0.5 µg/mL | 0.5 µg/mL | > 128 µg/mL | 0.5 µg/mL | > 128 µg/mL | 0.25 µg/mL | 8 µg/mL | 0.5 µg/mL | 4 µg/mL | 0.5 µg/mL | 1 µg/mL | 0.06 µg/mL | 32 µg/mL | 16 µg/mL | 4 µg/mL | 0.06 µg/mL | MIC (Klebsiella pneumoniae [21]): 4 µg/mL; MIC (Enterococcus faecalis [22]): 0.5 µg/mL; MIC (Enterococcus faecalis [23]): 1 µg/mL; MIC (Pseudomonas aeruginosa [24]): 2 µg/mL; MIC (Escherichia coli [25]): 16 µg/mL; MIC (Escherichia coli [26]): 4 µg/mL; MIC [27]: 2 µg/mL; MIC (Klebsiella pneumoniae [28]): 128 µg/mL; MIC (Pseudomonas aeruginosa [29]): 2 µg/mL; MIC (Klebsiella pneumoniae [30]): > 128 µg/mL; MIC (Escherichia coli [31]): 4 µg/mL; MIC [32]: 0.5 µg/mL; MIC (Escherichia coli [33]): 2 µg/mL; MIC (Streptococcus pneumoniae [34]): 2 µg/mL; MIC (Staphylococcus aureus [35]): 0.06 µg/mL; MIC (Pseudomonas aeruginosa [36]): 2 µg/mL
